In PubChem BioAssay AID573 (SRMLSC, 2007):
The campaign covered roughly 65,000 compounds. About 1,400 (2.2%) were called active. The sample holds actives, similar compounds and a random draw of the others, so the mix is not that of the screen. Values without a mark were called inactive.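 The calls were made as follows: active = growth inhibition at or above a cutoff equal to the mean over every tested compound plus 3 SD (cut at about 60% in these data); inactive = the rest.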

Assay: growth inhibitors of E. coli tolC mutant, primary screen, strain BW25113 ΔtolC::kan, 384-well (AID 573)
Conditions: OD615, active compounds read high, concentration not given here
Summary of the method: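 Test system: E. coli BW25113 ΔtolC::kan bacteria; incubation: 37 °C, 20 h exposure; medium: LB broth supplemented with 50 µg/mL kanamycin; read-out basis: percent growth inhibition; signal: A615 absorbance measurement; compound: 10 µM final, single dose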

**Q.** With `CCOC(=O)c1c(-c2ccccc2)oc2ccc(OC(=O)N(C)C)cc12` as the molecule, how does the growth inhibition read?
**A.** 96.5% (active)

**Q.** For `CCN1c2nc3c(C)cccn3c(=O)c2CC2(C(=O)N(C)C(=O)N(C)C2=O)C1C` (stereo not given), which growth inhibition is on record?
**A.** -0.7%

**Q.** With `C/C(CCc1c[nH]c2ccccc12)=N\O` as the molecule, how does the growth inhibition read?
**A.** -11.1%

**Q.** With `CCCC(C)n1[nH]c(=O)c2c1NC(=O)CSC2c1ccc(OC)c(OC)c1` (stereo not given) as the molecule, how does the growth inhibition read?
**A.** -7.28%

**Q.** With `CCC(=NCc1ccco1)c1c(O)n(Cc2ccccc2)c(=O)[nH]c1=O` as the molecule, how does the growth inhibition read?
**A.** 7.19%

**Q.** Which growth inhibition does the source give for `CCCCCCN=C(CC)c1c(O)n(CCCC)c(=O)[nH]c1=O` here?
**A.** 90.2% (active)

**Q.** Which growth inhibition does the source give for `c1cncc(CNC2=NCCC2)c1` here?
**A.** -5.19%

**Q.** Which growth inhibition does the source give for `Cn1c(C(=O)N2CCC(C(=O)N3CCC4(CC3)OCCO4)CC2)cc2sccc21` here?
**A.** 3.04%

**Q.** With `C=Cn1ccnc1P(=S)(c1cc(N(CC)CC)ns1)c1nccn1C=C` as the molecule, how does the growth inhibition read?
**A.** 8.14%

**Q.** For `CCC(=NCCCO)c1c(O)n(-c2ccc(OC)cc2)c(=O)[nH]c1=O`, which growth inhibition is on record?
**A.** -12.6%
